The results in this text go back to ChEMBL document CHEMBL5500387, “Design, synthesis of combretastatin A-4 piperazine derivatives as potential antitumor agents by inhibiting tubulin polymerization and inducing autophagy in HCT116 cells” (Eur J Med Chem, 2024).

One series concerns HCT-116. Briefly: Cytotoxicity against human HCT-116 cells assessed as inhibition of cell proliferation measured after 72 hrs by CCK-8 assay. The class given is functional, cell-based. Particulars: HCT-116, 72 h. In short, it runs like this: (§1)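 Cells seeded at 2×10^3 per well and grown overnight in 10% FBS medium: HCT116 in McCoy's 5A, A549 and AGS in F-12K, SK-MES-1 in DMEM. Compounds added at varied concentrations with 0.1% DMSO control, 72 h at 37 °C. 10% CCK-8 for 2 h, then A450 read. Survival = (As−Ab)/(Ac−Ab)×100%. IC50 from curve fitting.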

A short description of series [1]: Octanol-water partition coefficient, log P of the compound at pH 7.4 at 4 mg measured after 24 hrs by liquid chromatography. The class given is physicochemical. In short, it runs like this:
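4 mg of compound was dissolved in 1 mL water-saturated n-octanol and held 24 h at room temperature, then centrifuged. The supernatant was mixed with an equal volume of octanol-saturated water, stood 24 h, centrifuged and the phases separated. Phase concentrations were measured by LC standard curves. log P = log(C_octanol/C_water). At least three independent runs.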

Another series has as its system A549. Briefly: Cytotoxicity against human A549 cells assessed as inhibition of cell proliferation measured after 72 hrs by CCK-8 assay. The class given is functional, cell-based. The note with it: A549, 72 h. In short, it runs like this: as §1
A general note: Tetrazolium assays rely on reduction of a dye to a coloured formazan, in cell work by metabolically active cells.

In the next series the test system is AGS. Briefly: Cytotoxicity against human AGS cells assessed as inhibition of cell proliferation measured after 72 hrs by CCK-8 assay. The class given is functional, cell-based. In short, it runs like this:
as §1

The next series concerns SK-MES-1. Briefly: Cytotoxicity against human SK-MES-1 cells assessed as inhibition of cell proliferation measured after 72 hrs by CCK-8 assay. Particulars: SK-MES-1, 72 h. The class given is functional, cell-based. Summed up: as §1
The nature of series [2]: Cytotoxicity against human NCM460 cells assessed as inhibition of cell proliferation measured after 72 hrs by CCK-8 assay. The class given is toxicity, cell-based. In short, it runs like this:
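NCM460 normal colonic epithelial cells seeded at 2×10^3 cells/well and grown overnight in RPMI-1640 with 10% FBS. Compounds added at a range of concentrations, 0.1% DMSO as negative control, 72 h at 37 °C. Read-out by CCK-8 (10%, 2 h) at 450 nm. Survival = (As−Ab)/(Ac−Ab)×100%; IC50 taken as concentration giving 50% inhibition of proliferation.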

SMILES strings stand for the structures.

Take `COc1ccc(/C=C(/C(=O)N2CCN(c3cccc(C)c3)CC2)c2cc(OC)c(OC)c(OC)c2)cc1O`: the IC50 – broadly, the concentration that gives 50% inhibition – in the series on HCT-116 is 1770 nM.

`COc1ccc(/C=C(/C(=O)N2CCN(c3ccc(C)cc3)CC2)c2cc(OC)c(OC)c(OC)c2)cc1O[C@H]1O[C@@H](CO)[C@@H](O)[C@@H](O)[C@@H]1O`: the logD (commonly lipophilicity at a set pH, counting ionised and neutral species) at 24 h in series [1] is -0.432.

As for `COc1ccc(/C=C(/C(=O)N2CCN(c3ccc(F)cc3)CC2)c2cc(OC)c(OC)c(OC)c2)cc1O`, the IC50 in the series on HCT-116 is 253 nM; with A549, 270 nM; in the series with AGS, 531 nM; in the series on SK-MES-1, 385 nM.

Regarding `COc1ccc(/C=C(/C(=O)N2CCN(Cc3ccc(F)cc3)CC2)c2cc(OC)c(OC)c(OC)c2)cc1O`, the IC50 in the series on HCT-116 came out at 2100 nM.

`COc1ccc(/C=C(/C(=O)N2CCN(c3ccc(C#N)cc3)CC2)c2cc(OC)c(OC)c(OC)c2)cc1O`: the IC50 with HCT-116 was determined as 3350 nM.

With `COc1ccc(/C=C(/C(=O)N2CCN(Cc3ccc(Cl)cc3)CC2)c2cc(OC)c(OC)c(OC)c2)cc1O`, in the series on HCT-116, the IC50 turned out to be 2690 nM.

In the case of `COc1ccc(/C=C(/C(=O)N2CCN(c3ccccc3Cl)CC2)c2cc(OC)c(OC)c(OC)c2)cc1O`, in the series on HCT-116, the IC50 came out at 1840 nM.

Take `COc1ccc(/C=C(/C(=O)N2CCNCC2)c2cc(OC)c(OC)c(OC)c2)cc1O`: the IC50 in the series with HCT-116 is 735 nM.

With `COc1ccc(/C=C(/C(=O)N2CCCC2)c2cc(OC)c(OC)c(OC)c2)cc1O`, in the series on HCT-116, the IC50 came out at 2480 nM.

For the molecule `COc1ccc(/C=C(/C(=O)N2CCN(Cc3ccccc3C)CC2)c2cc(OC)c(OC)c(OC)c2)cc1O`, the concentration for half-maximal inhibition (IC50) with HCT-116 came out at 2850 nM.

For `COc1ccc(/C=C(/C(=O)N2CCOCC2)c2cc(OC)c(OC)c(OC)c2)cc1O`, the IC50 in the series on HCT-116 came out at 926 nM.

`COc1ccc(/C=C\c2cc(OC)c(OC)c(OC)c2)cc1O` [COMBRETASTATIN A4] registered a logD at 24 h in series [1] of 2.14. Further, the IC50 came to 74 nM with AGS and 7 nM with SK-MES-1. The IC50 at 72 h in series [2] is 11 nM.

Turning to `COc1ccc(/C=C(/C(=O)N2CCN(c3ccc(Br)cc3)CC2)c2cc(OC)c(OC)c(OC)c2)cc1O`, the IC50 in the series with HCT-116 was found to be 716 nM; in the series on A549, 547 nM; with AGS, 1350 nM; in the series on SK-MES-1 it was 803 nM.

Take `COc1ccc(N2CCN(C(=O)/C(=C/c3ccc(OC)c(O)c3)c3cc(OC)c(OC)c(OC)c3)CC2)cc1`: the IC50 in the series with HCT-116 amounted to 941 nM; in the series with A549, 657 nM; in the series on AGS it was 882 nM; with SK-MES-1, 605 nM.

`COc1ccc(/C=C(/C(=O)N2CCN(c3ccc(C)cc3)CC2)c2cc(OC)c(OC)c(OC)c2)cc1O[C@H]1O[C@@H](CO)[C@H](O[C@@H]2O[C@H](CO)[C@H](O)[C@H](O)[C@H]2O)[C@@H](O)[C@@H]1O` came in with a logD at 24 h in series [1] of -0.824.

Take `COc1ccc(/C=C(/C(=O)N2CCN(Cc3ccc(C)cc3)CC2)c2cc(OC)c(OC)c(OC)c2)cc1O`: in the series with HCT-116, the IC50 was determined as 1980 nM.

With `COc1ccc(/C=C(/C(=O)N2CCSCC2)c2cc(OC)c(OC)c(OC)c2)cc1O`, in the series on HCT-116, the IC50 amounted to 1150 nM.

Take `COc1ccc(/C=C(/C(=O)N2CCS(=O)(=O)CC2)c2cc(OC)c(OC)c(OC)c2)cc1O`: in the series with HCT-116, the IC50 was 1990 nM.

Regarding `COc1cccc(N2CCN(C(=O)/C(=C/c3ccc(OC)c(O)c3)c3cc(OC)c(OC)c(OC)c3)CC2)c1`, the IC50 in the series on HCT-116 was found to be 1860 nM.

For the molecule `COc1ccc(/C=C(/C(=O)N2CCN(c3ccccc3C)CC2)c2cc(OC)c(OC)c(OC)c2)cc1O`, in the series with HCT-116, the IC50 worked out at 1580 nM.

As for `COc1ccc(/C=C(/C(=O)N2CCN(Cc3cccc(C)c3)CC2)c2cc(OC)c(OC)c(OC)c2)cc1O`, in the series on HCT-116, the IC50 was determined as 3640 nM.

For `COc1ccc(/C=C(/C(=O)N2CCN(c3ccc([N+](=O)[O-])cc3)CC2)c2cc(OC)c(OC)c(OC)c2)cc1O`, the IC50 in the series with HCT-116 amounted to 2770 nM.

As for `COc1ccc(/C=C(/C(=O)N2CCN(c3ccccc3F)CC2)c2cc(OC)c(OC)c(OC)c2)cc1O`, the IC50 with HCT-116 is 1380 nM.

In the case of `COc1ccc(/C=C(/C(=O)N2CCN(c3ccc(C)cc3)CC2)c2cc(OC)c(OC)c(OC)c2)cc1O[C@H]1O[C@@H](CO)[C@H](O)[C@@H](O)[C@@H]1O`, the logD at 24 h in series [1] is -0.538.

`COc1ccc(/C=C(/C(=O)N2CCN(c3ccc(C)cc3)CC2)c2cc(OC)c(OC)c(OC)c2)cc1O[C@H]1O[C@H](CO)[C@@H](O)[C@H](O)[C@@H]1O` had a logD at 24 h in series [1] of -0.638.

In the case of `COc1ccc(/C=C(/C(=O)N2CCN(c3ccc(Cl)cc3)CC2)c2cc(OC)c(OC)c(OC)c2)cc1O`, the IC50 in the series on HCT-116 amounted to 593 nM; in the series with A549, 366 nM; in the series with AGS, 1110 nM; in the series with SK-MES-1 it was 753 nM.
